Results reported in ChEMBL document CHEMBL3621107, “Ring fusion strategy for synthesis and lead optimization of sulfur-substituted anthra[1,2-c][1,2,5]thiadiazole-6,11-dione derivatives as promising scaffold of antitumor agents” (Eur J Med Chem, 2015).

Tests used:
Format in all cases: functional
[1] = system: K562; test: Cytotoxicity against human K562 cells after 48 hrs by SRB assay; conditions: K562, 48 h
In short: (§1)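 NCI-60 human tumour cell panel screen, second stage, run by the NCI Developmental Therapeutics Program. Compounds were tested at five concentrations (0.01, 0.1, 1, 10 and 100 μM). Percentage growth was plotted against log10 concentration for each cell line. GI50, TGI and LC50 were taken from these dose-response curves.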

[2] = system: RPMI-8226; test: Cytotoxicity against human RPMI8226 cells after 48 hrs by SRB assay; conditions: RPMI-8226, 48 h
In short: (§2)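 Second-stage NCI-60 panel run by the NCI Developmental Therapeutics Program, covering nine tumour subpanels. Five concentrations were tested: 0.01, 0.1, 1, 10 and 100 μM. Percentage growth at each level was plotted against log10 drug concentration. GI50, TGI and LC50 were read from these dose-response curves. Subpanel MID values were divided into the full-panel MID to give selectivity ratios.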

[3] = system: A549; test: Cytotoxicity against human A549 cells after 48 hrs by SRB assay; conditions: A549, 48 h; in short: as §1
[4] = system: HOP-92; test: Cytotoxicity against human HOP92 cells after 48 hrs by SRB assay; conditions: HOP-92, 48 h; in short: as §1
[5] = system: NCI-H522; test: Cytotoxicity against human NCI-H522 cells after 48 hrs by SRB assay; conditions: NCI-H522, 48 h; in short: as §2
[6] = system: COLO 205; test: Cytotoxicity against human COLO205 cells after 48 hrs by SRB assay; conditions: COLO 205, 48 h; in short: as §1
[7] = system: HCT-116; test: Cytotoxicity against human HCT116 cells after 48 hrs by SRB assay; conditions: HCT-116, 48 h; in short: as §1
[8] = system: HCT-15; test: Cytotoxicity against human HCT15 cells after 48 hrs by SRB assay; conditions: HCT-15, 48 h; in short: as §1
[9] = system: HT-29; test: Cytotoxicity against human HT-29 cells after 48 hrs by SRB assay; conditions: HT-29, 48 h; in short: as §1
[10] = system: KM12; test: Cytotoxicity against human KM12 cells after 48 hrs by SRB assay; conditions: KM12, 48 h; in short: as §1
[11] = system: SW-620; test: Cytotoxicity against human SW620 cells after 48 hrs by SRB assay; conditions: SW-620, 48 h
In short: (§3)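 NCI-60 five-dose study run by NCI DTP at 0.01, 0.1, 1, 10 and 100 µM. Percentage growth at each level was plotted against log10 concentration for each line, and GI50, TGI and LC50 were read from the dose-response curves.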

[12] = system: SF-295; test: Cytotoxicity against human SF295 cells after 48 hrs by SRB assay; conditions: SF-295, 48 h; in short: as §2
[13] = system: SF-539; test: Cytotoxicity against human SF539 cells after 48 hrs by SRB assay; conditions: SF-539, 48 h; in short: as §2
[14] = system: SNB-19; test: Cytotoxicity against human SNB19 cells after 48 hrs by SRB assay; conditions: SNB-19, 48 h; in short: as §2
[15] = system: SNB-75; test: Cytotoxicity against human SNB75 cells after 48 hrs by SRB assay; conditions: SNB-75, 48 h; in short: as §3
[16] = system: U-251; test: Cytotoxicity against human U251 cells after 48 hrs by SRB assay; conditions: U-251, 48 h; in short: as §3
[17] = system: UACC-257; test: Cytotoxicity against human UACC257 cells after 48 hrs by SRB assay; conditions: UACC-257, 48 h; in short: as §3
[18] = system: IGROV-1; test: Cytotoxicity against human IGROV1 cells after 48 hrs by SRB assay; conditions: IGROV-1, 48 h; in short: as §1
[19] = system: OVCAR-3; test: Cytotoxicity against human OVCAR3 cells after 48 hrs by SRB assay; conditions: OVCAR-3, 48 h; in short: as §2
[20] = system: NCI/ADR-RES; test: Cytotoxicity against human NCI/ADR-RES cells after 48 hrs by SRB assay; in short: as §2
[21] = system: SK-OV-3; test: Cytotoxicity against human SKOV3 cells after 48 hrs by SRB assay; conditions: SK-OV-3, 48 h; in short: as §2
[22] = system: CAKI-1; test: Cytotoxicity against human Caki1 cells after 48 hrs by SRB assay; conditions: CAKI-1, 48 h; in short: as §1
[23] = system: SN12C; test: Cytotoxicity against human SN12C cells after 48 hrs by SRB assay; in short: as §2
[24] = system: TK-10; test: Cytotoxicity against human TK10 cells after 48 hrs by SRB assay; conditions: TK-10, 48 h; in short: as §3
[25] = system: UO-31; test: Cytotoxicity against human UO31 cells after 48 hrs by SRB assay; conditions: UO-31, 48 h; in short: as §3
[26] = system: DU-145; test: Cytotoxicity against human DU145 cells after 48 hrs by SRB assay; conditions: DU-145, 48 h; in short: as §1
[27] = system: MDA-MB-468; test: Cytotoxicity against human MDA-MB-468 cells after 48 hrs by SRB assay; conditions: MDA-MB-468, 48 h; in short: as §2
[28] = Cytotoxicity against human leukemia cells assessed as growth inhibition after 48 hrs by SRB assay; conditions: Leukemia cell
In short: (§4)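 Values come from the NCI-60 five-dose panel (0.01–100 µM). The subpanel MID is the mean GI50 over the lines of that tumour subpanel. The selectivity ratio is the full-panel MID divided by the subpanel MID; 3–6 is rated moderate and >6 high.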

[29] = Cytotoxicity against human colon cancer cells assessed as growth inhibition after 48 hrs by SRB assay; conditions: Cancer cell lines; in short: as §4
[30] = Cytotoxicity against human renal cancer cells assessed as growth inhibition after 48 hrs by SRB assay; conditions: Cancer cell lines; in short: as §4
[31] = read-out: LC50 (the source's name)

For `O=C1c2ccccc2C(=O)c2c1cc(Sc1ccc(F)cc1F)c1nsnc21`, the GI50 [1] was 3.32 µM, the LC50 [1] was 68.4 µM and the TGI [1] was 11.8 µM. It also gave a GI50 [2] of 2.2 µM, an LC50 [2] of 63.9 µM and a TGI [2] of 8.08 µM. It also gave a GI50 [3] of 14.9 µM, an LC50 (concentration killing 50% of cells) [3] greater than 100 µM and a TGI [3] of 42.4 µM. For the same compound, the GI50 [4] was 2.03 µM, the LC50 (concentration giving 50% net cell kill) [4] was 16.3 µM and the TGI [4] was 5.01 µM. The GI50 [5] was 3.76 µM, the LC50 (concentration giving 50% net cell kill) [5] was 37.1 µM and the TGI [5] was 12.4 µM. It also gave a GI50 [6] of 13.7 µM, an LC50 [6] of 56.2 µM and a TGI [6] of 27.7 µM. It also gave a GI50 [7] of 1.55 µM, a TGI [7] of 3.22 µM and a CC50 [7, 31] of 6.69 µM. The GI50 [8] was 2.84 µM, the LC50 [8] was 50 µM and the TGI [8] was 12.9 µM. The GI50 [9] was 8.72 µM, the LC50 [9] was greater than 100 µM and the TGI [9] was 36.3 µM. For the same compound, the GI50 [10] was 9.91 µM, the LC50 (concentration killing 50% of cells) [10] was greater than 100 µM and the TGI [10] was 77.3 µM. It also gave a GI50 [11] of 3.99 µM, an LC50 (50% lethal concentration) [11] of 69.5 µM and a TGI [11] of 16.3 µM. It also gave a GI50 [12] of 9 µM, an LC50 [12] greater than 100 µM and a TGI [12] of 44.2 µM. It also gave a GI50 [13] of 2.08 µM, an LC50 [13] of 8.63 µM and a TGI [13] of 4.24 µM. It also gave a GI50 [14] of 13.9 µM, an LC50 [14] of 68.6 µM and a TGI [14] of 30.9 µM. It also gave a GI50 [15] of 1.57 µM, an LC50 (concentration killing 50% of cells) [15] of 13.1 µM and a TGI [15] of 4.22 µM. The GI50 [16] was 1.9 µM, the LC50 [16] was 9.94 µM and the TGI [16] was 4.35 µM. The GI50 [17] was 1.59 µM, the LC50 [17] was 18 µM and the TGI [17] was 4.64 µM. For the same compound, the GI50 [18] was 2.93 µM, the LC50 [18] was 46.6 µM and the TGI [18] was 10.2 µM. For the same compound, the GI50 [19] was 1.82 µM, the TGI [19] was 3.44 µM and the CC50 [19, 31] was 6.52 µM. For the same compound, the GI50 [20] was 1.74 µM, the LC50 (concentration killing 50% of cells) [20] was greater than 100 µM and the TGI [20] was 4.59 µM. The GI50 [21] was 2.34 µM, the LC50 [21] was 13 µM and the TGI [21] was 5.08 µM. The GI50 [22] was 2.51 µM, the LC50 (concentration causing 50% net cell kill) [22] was greater than 100 µM and the TGI [22] was 7.04 µM. For the same compound, the GI50 [23] was 1.64 µM, the TGI [23] was 4.96 µM and the CC50 [23, 31] was 19.4 µM. The GI50 [24] was 5.07 µM, the LC50 (concentration killing 50% of cells) [24] was 38.6 µM and the TGI [24] was 14.1 µM. It also gave a GI50 [25] of 3.03 µM, an LC50 [25] of 42.6 µM and a TGI [25] of 15 µM. The GI50 [26] was 6.3 µM, the LC50 [26] was 45 µM and the TGI [26] was 18.7 µM. For the same compound, the GI50 [27] was 0.45 µM, the LC50 [27] was 4.19 µM and the TGI [27] was 1.52 µM. For the same compound, the GI50 [28] was 2.16 µM, the GI50 [29] was 7.43 µM and the GI50 [30] was 2.53 µM.
